Consider eight molecules from ChEMBL document CHEMBL1121923, “N2- and C-7 substituted actinomycin D analogues: synthesis, DNA-binding affinity, and biochemical and biological properties. Structure-activity relationship” (J Med Chem, 1981).

In assay [1] the test system is P388. In words: Concentration required for 50% inhibition of incorporation of labeled uridine by P388 cells for the synthesis of RNA (in vitro); Not determined because of lack of DNA binding. The note with it: Mus musculus. Type of assay: functional, cell-based.
For assay [2], the system named is P388. In words: Concentration required for 50% inhibition of incorporation of labeled thymidine by p388 cells for synthesis of DNA (in vitro); Not determined because of lack of DNA binding. The note with it: Mus musculus. Type of assay: functional, cell-based.
For assay [3], the system named is P388. In words: Concentration of compound required for 50% inhibition of synthesis of DNA in cultured P388 cells. Type of assay: functional. To be noted: Mus musculus, read-out: ED50 (the source's name).
In assay [4] the test system is P388. In words: Concentration of compound required for 50% inhibition of synthesis of RNA in cultured P388 cells. Type of assay: functional. To be noted: Mus musculus, read-out: ED50 (the source's name).
Assay [5] concerns Calf thymus DNA. In words: Apparent number of binding sites per base pairs in DNA; d indicates solubility too low for determination. Type of assay: nucleic-acid assay. To be noted: Bos taurus. In short, it runs like this: (§1)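 Calf thymus DNA; apparent binding constant and apparent number of drug binding sites per base pair, taken from a Scatchard plot of binding isotherms obtained by spectral titration. Run in 0.01 M phosphate buffer, pH 7.0, at 20 °C.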

Assay [6] relates to Calf thymus DNA. In words: Apparent binding constant against calf thymus DNA-drug complex; d indicates solubility too low for determination. Type of assay: nucleic-acid assay. The note with it: Bos taurus. In short, it runs like this:
as §1

For assay [7], the system named is P388. In words: Concentration of compound required for 50% inhibition of incorporation of labeled thymidine by p388 cells for synthesis of DNA (in vitro); Solubility too low. Type of assay: functional, cell-based. To be noted: Mus musculus.
Assay [8] has as its system P388. In words: Concentration of compound required for 50% inhibition of incorporation of labeled uridine by P388 cells for the synthesis of RNA (in vitro); Solubility too low. Type of assay: functional, cell-based. The note with it: Mus musculus.
Assay [9] relates to P388. In words: Optimal dose for antitumor activity was measured in P388 cells of CDF1 male mice in vivo. Type of assay: functional. To be noted: Mus musculus. The procedure, abridged:
(§2)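 CDF1 male mice, groups of seven, given 10^6 P388 cells ip on day 0; drug ip in 5% DMSO–saline on days 1, 5 and 9; controls received vehicle; range of doses tested, optimal nontoxic dose listed; median survival time; %ILS = (treated − control)/control × 100; average of two or more experiments.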

The subject of assay [10] is Calf thymus DNA. In words: Apparent binding constant against calf thymus DNA-drug complex; Not measurable. Type of assay: nucleic-acid assay. To be noted: Bos taurus. The procedure, abridged:
(§3)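 Calf thymus DNA; spectral titration; binding isotherms in 0.01 M phosphate buffer, pH 7.0, 20 °C; Kapp (per base pair) and Bapp (drug binding sites per base pair) taken from Scatchard plot.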

Assay [11] relates to P388. In words: Percent of increased life span of P388 cells implanted CDF1 male mice. Type of assay: functional. To be noted: Mus musculus. In short, it runs like this:
as §2

The subject of assay [12] is P388. In words: Concentration required for 50% inhibition of incorporation of labeled thymidine by p388 cells for synthesis of DNA (in vitro); e indicates values are high and variable. Type of assay: functional, cell-based. The note with it: Mus musculus.
Another assay relates to CCRF-CEM. In words: In vitro antitumor activity against human lymphoblastic leukemia cells. Type of assay: functional. The procedure, abridged:
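Human lymphoblastic leukemia CCRF-CEM cells grown in suspension culture; growth inhibition in vitro; ID50 (ng/mL) reported as the 50% inhibitory dose.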

In assay [13] the test system is Calf thymus DNA. In words: Apparent number of binding sites per base pairs in DNA; Not measurable. To be noted: Bos taurus. Type of assay: nucleic-acid assay. The procedure, abridged:
as §3

In assay [14] the test system is P388. In words: Concentration required for 50% inhibition of incorporation of labeled uridine by P388 cells for the synthesis of RNA (in vitro); e indicates values are high and variable. Type of assay: functional, cell-based. To be noted: Mus musculus.
In assay [15] the test system is P388. In words: Median survival time of the P388 cells implanted CDF1 male mice in vivo. To be noted: Mus musculus. Type of assay: functional. In short, it runs like this: as §2

Values after ≈ are worked out from the molar mass of the structure shown.

As for `CCCCCCCCCCCNc1c(C(=O)N[C@H]2C(=O)N[C@@H](C(C)C)C(=O)N3CCC[C@H]3C(=O)N(C)CC(=O)N(C)[C@H](C(C)C)C(=O)O[C@H]2C)c2nc3c(C(=O)N[C@@H]4C(=O)N[C@H](C(C)C)C(=O)N5CCC[C@@H]5C(=O)N(C)CC(=O)N(C)[C@@H](C(C)C)C(=O)O[C@@H]4C)ccc(C)c3oc-2c(C)c1=O`, the ED50 entry with P388 [1] and with P388 [2] was “Not measurable” throughout.
As for `Cc1c2oc3c(C)c(O)c(N)c(C(=O)N[C@@H]4C(=O)N[C@H](C(C)C)C(=O)N5CCC[C@H]5C(=O)N(C)CC(=O)N(C)[C@@H](C(C)C)C(=O)O[C@@H]4C)c3nc-2c(C(=O)N[C@@H]2C(=O)N[C@H](C(C)C)C(=O)N3CCC[C@H]3C(=O)N(C)CC(=O)N(C)[C@@H](C(C)C)C(=O)O[C@@H]2C)c/c1=N/Cc1ccc(Cl)c(Cl)c1`, the EC50 was found to be 418 nM with P388 [3] and 96 nM in the assay on P388 [4].
Consider `CCCCCCNc1c(C(=O)N[C@H]2C(=O)N[C@@H](C(C)C)C(=O)N3CCC[C@H]3C(=O)N(C)CC(=O)N(C)[C@H](C(C)C)C(=O)O[C@H]2C)c2nc3c(C(=O)N[C@@H]4C(=O)N[C@H](C(C)C)C(=O)N5CCC[C@@H]5C(=O)N(C)CC(=O)N(C)[C@@H](C(C)C)C(=O)O[C@@H]4C)ccc(C)c3oc-2c(C)c1=O`, for which the ED50 result in the assay on P388 [1] and in the assay with P388 [2] was “Not measurable” each time.
Turning to `CCCCCCCCCNc1c(C(=O)N[C@H]2C(=O)N[C@@H](C(C)C)C(=O)N3CCC[C@H]3C(=O)N(C)CC(=O)N(C)[C@H](C(C)C)C(=O)O[C@H]2C)c2nc3c(C(=O)N[C@@H]4C(=O)N[C@H](C(C)C)C(=O)N5CCC[C@@H]5C(=O)N(C)CC(=O)N(C)[C@@H](C(C)C)C(=O)O[C@@H]4C)ccc(C)c3oc-2c(C)c1=O`, the ED50 result in the assay on P388 [1] and in the assay with P388 [2] was “Not measurable” throughout.
For the molecule `CCCCCCCCC/N=c1/cc(C(=O)N[C@@H]2C(=O)N[C@H](C(C)C)C(=O)N3CCC[C@@H]3C(=O)N(C)CC(=O)N(C)[C@@H](C(C)C)C(=O)O[C@@H]2C)c2nc3c(C(=O)N[C@H]4C(=O)N[C@@H](C(C)C)C(=O)N5CCC[C@H]5C(=O)N(C)CC(=O)N(C)[C@H](C(C)C)C(=O)O[C@H]4C)c(N)c(O)c(C)c3oc-2c1C`, in the assay with Calf thymus DNA [5], the Bapp result is listed as “Not measurable”. Moreover, in the assay with Calf thymus DNA [6], the K app entry is reported as “Not measurable”. Besides, the ED50 entry in the assay on P388 [7] and with P388 [8] was “Solubility too low” each time.
As to `Cc1c2oc3c(C)ccc(C(=O)N[C@@H]4C(=O)N[C@H](C(C)C)C(=O)N5CCC[C@@H]5C(=O)N(C)CC(=O)N(C)[C@@H](C(C)C)C(=O)O[C@@H]4C)c3nc-2c(C(=O)N[C@H]2C(=O)N[C@@H](C(C)C)C(=O)N3CCC[C@H]3C(=O)N(C)CC(=O)N(C)[C@H](C(C)C)C(=O)O[C@H]2C)c(NCCCCCCCCN)c1=O`, the ED50 result in the assay with P388 [1] and with P388 [2] was “Not measurable” in each case.
The molecule `Cc1c2oc3c(C)c(OC(=O)Cc4ccc(Cl)c(Cl)c4)cc(C(=O)N[C@@H]4C(=O)N[C@H](C(C)C)C(=O)N5CCC[C@@H]5C(=O)N(C)CC(=O)N(C)[C@@H](C(C)C)C(=O)O[C@@H]4C)c3nc-2c(C(=O)N[C@H]2C(=O)N[C@@H](C(C)C)C(=O)N3CCC[C@H]3C(=O)N(C)CC(=O)N(C)[C@H](C(C)C)C(=O)O[C@H]2C)c(N)c1=O` gave an Optimal dose in the assay with P388 [9] of 0.5 mg/kg. Also, in the assay with Calf thymus DNA [10], the K app entry was “Not measurable”. Moreover, in the assay with P388 [11], the increase in lifespan (ILS) turned out to be 100%. The ED50 result with P388 [12] is “High and variable values”; with P388 [14] it was “High and variable values”. Further, in the assay with CCRF-CEM, the ID50 came out at 0.65 µg/mL (≈ 0.446 µM). For the same molecule, the Bapp entry in the assay on Calf thymus DNA [13] is “Not measurable”. The molecule also came in with an MST in the assay on P388 [15] of 21 days.
For `CCCCCNc1c(C(=O)N[C@H]2C(=O)N[C@@H](C(C)C)C(=O)N3CCC[C@H]3C(=O)N(C)CC(=O)N(C)[C@H](C(C)C)C(=O)O[C@H]2C)c2nc3c(C(=O)N[C@@H]4C(=O)N[C@H](C(C)C)C(=O)N5CCC[C@@H]5C(=O)N(C)CC(=O)N(C)[C@@H](C(C)C)C(=O)O[C@@H]4C)ccc(C)c3oc-2c(C)c1=O`, the ED50 result in the assay on P388 [1] and in the assay on P388 [2] was “Not measurable” each time.

A word on the ILS: it is the gain in survival time of treated over control animals, in per cent. Read a low ILS as a small benefit in survival.
